Experiments:
human plasma proteins = assay: Human plasma protein binding by equilibrium dialysis with UPLC-MS/MS; assay type: in vitro ADME; settings: for Kd at 72 h: human, human plasma (equilibrium dialysis against phosphate buffer); for maximum binding ability β: modified Scatchard equation, extract 1.2 to 60 μg/mL, human plasma, Pt 71.28 g/L
How it was run: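 Blank human plasma was placed in 10 kDa dialysis bags (pre-soaked in pH 7.4 phosphate buffer) and dialysed at 4 °C for 72 h against buffer containing the aqueous plant extract (1.2–60 µg/mL). Inside-bag concentration gave total drug; outside gave free drug. Analysis was by UPLC–ESI-MS/MS after methanol/formic acid protein precipitation, with matrix-specific 1/x² weighted calibration. Parameters came from a modified Scatchard fit using Pt 71.28 g/L (Lowry) and plasma water 99.25%.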

[1] = Analyte stability in human plasma and phosphate buffer; assay type: in vitro ADME; settings: for time stable at ambient temperature / reduction of the concentration after three freeze–thaw cycles: QC samples; for time stable at ambient temperature: human plasma and phosphate buffer, three concentration levels; for reduction of the concentration after three freeze–thaw cycles: −20 °C to room temperature; for time stable in auto-sampler conditions: processed QC samples, 15 °C
How it was run: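 Processed QC samples in human plasma and pH 7.4 phosphate buffer were tested at three concentration levels, three replicates each. Conditions were 6 h at ambient temperature, or three freeze (−20 °C)/thaw (room temperature) cycles followed by 24 h at 15 °C in the auto-sampler. Separately, samples were held 96 h at 4 °C. Mean UPLC–ESI-MS/MS concentrations were compared with freshly prepared QC samples.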

C[C@@H]1O[C@@H](Oc2c(-c3ccc(O)c(O)c3)oc3cc(O)cc(O)c3c2=O)[C@H](O)[C@H](O)[C@H]1O [quercitrin]
Kd at 72 h (human plasma proteins): 5.29 µM
maximum binding ability β (human plasma proteins): 0.6420 µmol/g
time stable at ambient temperature [1]: at least 6 h
reduction of the concentration after three freeze–thaw cycles [1]: < 10%
time stable in auto-sampler conditions [1]: ≥ 24 h

O=c1cc(-c2ccc(O)c(O)c2)oc2c([C@@H]3O[C@H](CO)[C@@H](O)[C@H](O)[C@H]3O)c(O)cc(O)c12 [orientin]
Kd at 72 h (human plasma proteins): 26.6 µM
maximum binding ability β (human plasma proteins): 2.685 µmol/g
time stable at ambient temperature [1]: at least 6 h
reduction of the concentration after three freeze–thaw cycles [1]: < 10%
time stable in auto-sampler conditions [1]: ≥ 24 h

O=c1cc(-c2ccc(O)cc2)oc2c([C@@H]3O[C@H](CO)[C@@H](O)[C@H](O)[C@H]3O)c(O)cc(O)c12 [vitexin]
Kd at 72 h (human plasma proteins): 19.7 µM
maximum binding ability β (human plasma proteins): 1.650 µmol/g
time stable at ambient temperature [1]: at least 6 h
reduction of the concentration after three freeze–thaw cycles [1]: < 10%
time stable in auto-sampler conditions [1]: ≥ 24 h

Source: publication PMC5761012 (Journal of Pharmaceutical Analysis, 2013)
